Laboratory results taken from ChEMBL document CHEMBL5370680, “Design and Biological Evaluation of Piperazine-Bearing Nitrobenzamide Hypoxia/GDEPT Prodrugs: The Discovery of CP-506” (ACS Med Chem Lett, 2023).

Tested on: not listed separately
Test: Selectivity ratio of IC50 for antiproliferative activity against wild type human NCI-H1299 cells to IC50 for antiproliferative activity against human NCI-H1299 cells expressing AKR1C3
Type: functional
Settings: time 4 hrs
In short: (§1)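 Ratio of mean IC50 in non-transfected wild-type cells to mean IC50 in the AKR1C3- or NfsA_Ec-transfected line. IC50 is from a 4 h prodrug exposure and 5 days' regrowth.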

**Q.** With `CCN1CCN(C(=O)c2cc(N(CCBr)CCBr)c(S(=O)(=O)CC)cc2[N+](=O)[O-])CC1` as the compound, how does the “Ratio IC50” value read?
**A.** The value was 1.2.

Tested on: NCI-H1299
Test: Antiproliferative activity against human NCI-H1299 cells expressing NfsA of Escherichia coli assessed as cell growth inhibition measured after 4 hrs
Type: functional
Settings: NCI-H1299, 4 h
In short: (§2)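 Monolayer antiproliferative assay using wild-type cells and isogenic lines transfected with AKR1C3 or E. coli NfsA. Cells exposed to prodrug for 4 h, then regrown for 5 days. IC50 is 50% growth inhibition versus untreated controls. Mean values reported, CV <20%.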

**Q.** With `CCN1CCN(C(=O)c2cc(N(CCBr)CCBr)c(S(=O)(=O)CC)cc2[N+](=O)[O-])CC1` as the compound, how does the IC50 read?
**A.** The IC50 was 552 nM.

Tested on: SiHa
Test: Antiproliferative activity against human SiHa cells assessed as inhibition of cell growth incubated for 4 hrs under anoxic condition and measured after 5 days regrowth under aerobic condition
Type: functional, cell-based
Settings: not given
In short: (§3)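 Low-density monolayer antiproliferative assay. Cells exposed to prodrug for 4 h under aerobic or anoxic conditions, then regrown aerobically for 5 days. IC50 is the concentration giving 50% growth inhibition versus untreated controls. Mean values reported, CV <20%.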

**Q.** For `CCN1CCN(C(=O)c2cc(N(CCBr)CCBr)c(S(=O)(=O)CC)cc2[N+](=O)[O-])CC1`, which IC50 is on record?
**A.** The IC50 was 23 µM.

Tested on: HCT-116
Test: Antiproliferative activity against human HCT-116 cells in three-dimensional cell culture multicellular layer expressing NfsA of Escherichia coli assessed as fold change in plating efficiency at 10 uM
Type: functional
Settings: not given
In short: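 Mixed MCLs of wild-type HCT116 with 3% NfsA_Ec-expressing cells, against 100% wild-type MCLs, exposed to 10 μM prodrug. Clonogenic plating efficiency measured. Fold change is the plating-efficiency ratio between wild-type and transfected MCLs. ≥3 independent experiments.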

**Q.** With `CCN1CCN(C(=O)c2cc(N(CCBr)CCBr)c(S(=O)(=O)CC)cc2[N+](=O)[O-])CC1` as the compound, how does the “fold change (FC)” value read?
**A.** The value was 5178.

Tested on: HCT-116
Test: Antiproliferative activity against wild type human HCT-116 cells assessed as cell growth inhibition measured after 4 hrs
Type: functional, cell-based
Settings: HCT-116, 4 h
In short: as §2

**Q.** With `CCN1CCN(C(=O)c2cc(N(CCBr)CCBr)c(S(=O)(=O)CC)cc2[N+](=O)[O-])CC1` as the compound, how does the IC50 read?
**A.** Its IC50 is 95 µM.

Tested on: not listed separately
Test: Toxicity in NIH-III nude mouse xenografted with human HCT-116 cells expressing NfsA of Escherichia coli assessed as body weight loss at 1000 micromol/kg, ip BID
Type: organism-based
Settings: in vivo, at 1000 µmol/kg

**Q.** Which Activity does the source give for `CCN1CCN(C(=O)c2cc(N(CCBr)CCBr)c(S(=O)(=O)CC)cc2[N+](=O)[O-])CC1` here?
**A.** Its Activity is < 10%.

Tested on: NCI-H1299
Test: Antiproliferative activity against wild type human NCI-H1299 cells assessed as cell growth inhibition measured after 4 hrs
Type: functional, cell-based
Settings: NCI-H1299, 4 h
In short: as §2

**Q.** Which IC50 does the source give for `CCN1CCN(C(=O)c2cc(N(CCBr)CCBr)c(S(=O)(=O)CC)cc2[N+](=O)[O-])CC1` here?
**A.** Its IC50 is 67 µM.

Tested on: not listed separately
Test: Selectivity ratio of IC50 for antiproliferative activity against wild type human HCT-116 cells to IC50 for antiproliferative activity against human HCT-116 cells expressing NfsA of Escherichia coli
Type: functional
Settings: time 4 hrs
In short: as §1

**Q.** With `CCN1CCN(C(=O)c2cc(N(CCBr)CCBr)c(S(=O)(=O)CC)cc2[N+](=O)[O-])CC1` as the compound, how does the “Ratio IC50” value read?
**A.** Its value is 511.

Tested on: not listed separately
Test: (§4) Selectivity ratio of IC50 for antiproliferative activity against human SiHa cells assessed as inhibition of cell growth under aerobic condition to IC50 for antiproliferative activity against human SiHa cells assessed as inhibition of cell growth under anoxic condition
Type: functional
Settings: not given
In short: (§5)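 Hypoxic cytotoxicity ratio is aerobic IC50 divided by anoxic IC50. Each IC50 comes from a 4 h drug exposure under aerobic or anoxic conditions, followed by 5 days' aerobic regrowth, relative to untreated controls.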

**Q.** With `CCN1CCN(C(=O)c2cc(N(CCBr)CCBr)c(S(=O)(=O)CC)cc2[N+](=O)[O-])CC1` as the compound, how does the “Ratio IC50” value read?
**A.** Its value is 11.

Tested on: HCT-116
Test: Antiproliferative activity against human HCT-116 cells in three-dimensional cell culture multicellular layers assessed as log cell killing under anoxic condition at 100 uM
Type: functional
Settings: not given
In short: (§6)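 HCT116 three-dimensional multicellular layers exposed to 100 μM prodrug under aerobic or anoxic conditions. Clonogenic survivors per MCL counted. Log cell kill = log CS(control) − log CS(treated). Mean of ≥3 independent experiments.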

**Q.** Which LCK does the source give for `CCN1CCN(C(=O)c2cc(N(CCBr)CCBr)c(S(=O)(=O)CC)cc2[N+](=O)[O-])CC1` here?
**A.** Its LCK is 0.016.

Tested on: HCT-116
Test: Antiproliferative activity against human HCT-116 cells in three-dimensional cell culture multicellular layers assessed as log cell killing under aerobic condition at 100 uM
Type: functional
Settings: not given
In short: as §6

**Q.** With `CCN1CCN(C(=O)c2cc(N(CCBr)CCBr)c(S(=O)(=O)CC)cc2[N+](=O)[O-])CC1` as the compound, how does the LCK read?
**A.** Its LCK is 2.3.

Tested on: HCT-116
Test: Antiproliferative activity against human HCT-116 cells assessed as inhibition of cell growth incubated for 4 hrs under aerobic condition and measured after 5 days regrowth under aerobic condition
Type: functional, cell-based
Settings: not given
In short: as §3

**Q.** With `CCN1CCN(C(=O)c2cc(N(CCBr)CCBr)c(S(=O)(=O)CC)cc2[N+](=O)[O-])CC1` as the compound, how does the IC50 read?
**A.** Its IC50 is 142 µM.

Tested on: not listed separately
Test: Selectivity ratio of IC50 for antiproliferative activity against wild type human NCI-H1299 cells to IC50 for antiproliferative activity against human NCI-H1299 cells expressing NfsA of Escherichia coli
Type: functional
Settings: time 4 hrs
In short: as §1

**Q.** With `CCN1CCN(C(=O)c2cc(N(CCBr)CCBr)c(S(=O)(=O)CC)cc2[N+](=O)[O-])CC1` as the compound, how does the “Ratio IC50” value read?
**A.** The value was 121.

Tested on: not listed separately
Test: as §4, with “HCT-116” for “SiHa”, “cells overexpressing cytochrome P450 oxidoreductase” for “cells”
Type: functional
Settings: not given
In short: as §5

**Q.** With `CCN1CCN(C(=O)c2cc(N(CCBr)CCBr)c(S(=O)(=O)CC)cc2[N+](=O)[O-])CC1` as the compound, how does the “Ratio IC50” value read?
**A.** The value was 21.

Tested on: not listed separately
Test: Octanol/water partition coefficient, log D of the compound at pH 7.4
Type: physicochemical
Settings: not given
In short: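 Octanol–water partition coefficient by shake-flask method at pH 7.4.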

**Q.** With `CCN1CCN(C(=O)c2cc(N(CCBr)CCBr)c(S(=O)(=O)CC)cc2[N+](=O)[O-])CC1` as the compound, how does the logD read?
**A.** The logD was 2.1.

Tested on: NCI-H1299
Test: Antiproliferative activity against human NCI-H1299 cells expressing AKR1C3 assessed as cell growth inhibition measured after 4 hrs
Type: functional, cell-based
Settings: NCI-H1299, 4 h
In short: as §2

**Q.** For `CCN1CCN(C(=O)c2cc(N(CCBr)CCBr)c(S(=O)(=O)CC)cc2[N+](=O)[O-])CC1`, which IC50 is on record?
**A.** The IC50 was 54 µM.

Tested on: not listed separately
Test: Toxicity in NIH-III nude mouse xenografted with human HCT-116 cells expressing NfsA of Escherichia coli assessed as body weight loss at 1000 micromol/kg, ip BID measured on day 6
Type: organism-based
Settings: in vivo, 144 h, at 1000 µmol/kg, time 6 day

**Q.** Which Activity does the source give for `CCN1CCN(C(=O)c2cc(N(CCBr)CCBr)c(S(=O)(=O)CC)cc2[N+](=O)[O-])CC1` here?
**A.** Its Activity is “<= 7%”.

Tested on: HCT-116
Test: Antiproliferative activity against human HCT-116 cells expressing AKR1C3 assessed as cell growth inhibition measured after 4 hrs
Type: functional, cell-based
Settings: HCT-116, 4 h
In short: as §2

**Q.** For `CCN1CCN(C(=O)c2cc(N(CCBr)CCBr)c(S(=O)(=O)CC)cc2[N+](=O)[O-])CC1`, which IC50 is on record?
**A.** Its IC50 is 62 µM.

Tested on: not listed separately
Test: Selectivity ratio of IC50 for antiproliferative activity against human HCT-116 cells assessed as inhibition of cell growth under aerobic condition to IC50 for antiproliferative activity against human HCT-116 cells assessed as inhibition of cell growth under anoxic condition
Type: functional
Settings: not given
In short: as §5

**Q.** Which “Ratio IC50” value does the source give for `CCN1CCN(C(=O)c2cc(N(CCBr)CCBr)c(S(=O)(=O)CC)cc2[N+](=O)[O-])CC1` here?
**A.** Its value is 5.3.

Tested on: HCT-116
Test: Antiproliferative activity against human HCT-116 cells overexpressing cytochrome P450 oxidoreductase assessed as inhibition of cell growth incubated for 4 hrs under anoxic condition and measured after 5 days regrowth under aerobic condition
Type: functional, cell-based
Settings: not given
In short: as §3

**Q.** For `CCN1CCN(C(=O)c2cc(N(CCBr)CCBr)c(S(=O)(=O)CC)cc2[N+](=O)[O-])CC1`, which IC50 is on record?
**A.** Its IC50 is 2800 nM.

Tested on: not listed separately
Test: Selectivity ratio of IC50 for antiproliferative activity against wild type human HCT-116 cells to IC50 for antiproliferative activity against human HCT-116 cells expressing AKR1C3
Type: functional
Settings: time 4 hrs
In short: as §1

**Q.** Which “Ratio IC50” value does the source give for `CCN1CCN(C(=O)c2cc(N(CCBr)CCBr)c(S(=O)(=O)CC)cc2[N+](=O)[O-])CC1` here?
**A.** Its value is 1.5.

Tested on: SiHa
Test: Antiproliferative activity against human SiHa cells assessed as inhibition of cell growth incubated for 4 hrs under aerobic condition and measured after 5 days regrowth under aerobic condition
Type: functional, cell-based
Settings: not given
In short: as §3

**Q.** Which IC50 does the source give for `CCN1CCN(C(=O)c2cc(N(CCBr)CCBr)c(S(=O)(=O)CC)cc2[N+](=O)[O-])CC1` here?
**A.** The IC50 was 253 µM.

Tested on: HCT-116
Test: Antiproliferative activity against human HCT-116 cells in three-dimensional cell culture multicellular layer expressing AKR1C3 assessed as fold change in plating efficiency at 10 uM
Type: functional
Settings: not given
In short: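 100% AKR1C3-expressing HCT116 MCLs, against wild-type HCT116 MCLs, exposed to 10 μM prodrug. Clonogenic plating efficiency measured. Fold change is the plating-efficiency ratio between wild-type and transfected MCLs. ≥3 independent experiments.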

**Q.** With `CCN1CCN(C(=O)c2cc(N(CCBr)CCBr)c(S(=O)(=O)CC)cc2[N+](=O)[O-])CC1` as the compound, how does the “fold change (FC)” value read?
**A.** Its value is 0.9.

Tested on: HCT-116
Test: Antiproliferative activity against human HCT-116 cells overexpressing cytochrome P450 oxidoreductase assessed as inhibition of cell growth incubated for 4 hrs under aerobic condition and measured after 5 days regrowth under aerobic condition
Type: functional, cell-based
Settings: not given
In short: as §3

**Q.** With `CCN1CCN(C(=O)c2cc(N(CCBr)CCBr)c(S(=O)(=O)CC)cc2[N+](=O)[O-])CC1` as the compound, how does the IC50 read?
**A.** The IC50 was 60 µM.

Tested on: not listed separately
Test: Toxicity in NIH-III nude mouse xenografted with human HCT-116 cells expressing NfsA of Escherichia coli assessed as body weight loss at 1000 micromol/kg, ip BID measured on day 16
Type: organism-based
Settings: in vivo, 384 h, dose 1000 µmol/kg, time 16 day

**Q.** For `CCN1CCN(C(=O)c2cc(N(CCBr)CCBr)c(S(=O)(=O)CC)cc2[N+](=O)[O-])CC1`, which Activity is on record?
**A.** Its Activity is “Non-Toxic”.

Tested on: HCT-116
Test: Antiproliferative activity against human HCT-116 cells assessed as inhibition of cell growth incubated for 4 hrs under anoxic condition and measured after 5 days regrowth under aerobic condition
Type: functional, cell-based
Settings: not given
In short: as §3

**Q.** For `CCN1CCN(C(=O)c2cc(N(CCBr)CCBr)c(S(=O)(=O)CC)cc2[N+](=O)[O-])CC1`, which IC50 is on record?
**A.** The IC50 was 27 µM.

Tested on: HCT-116
Test: Antiproliferative activity against human HCT-116 cells expressing NfsA of Escherichia coli assessed as cell growth inhibition measured after 4 hrs
Type: functional
Settings: HCT-116, 4 h
In short: as §2

**Q.** For `CCN1CCN(C(=O)c2cc(N(CCBr)CCBr)c(S(=O)(=O)CC)cc2[N+](=O)[O-])CC1`, which IC50 is on record?
**A.** The IC50 was 186 nM.
